Columns and labels:
[1] = test system: HL-60; assay: Effect on Ca2+ mobilization in human wild type HL60 cells; format: functional, cell-based
Method in brief: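 Wild-type, non-transfected HL-60 cells, grown without G418, were run in the same Fluo-4 Ca2+ flux assay. Fluorescence was monitored every 5 s for 240 s at room temperature.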

[2] = test system: HL-60; assay: Cytotoxicity against human wild type HL60 cells at 5 to 20 uM after 60 mins by CellTitre-Glo luminescent assay; format: cell-based; conditions: hl-60, 1 h
Method in brief: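 Wild-type HL-60 cells at 3×10^4 cells/well were exposed to 5, 10 or 20 µM compound for 60 min at 37 °C in 5% CO2. Samples were equilibrated to room temperature for 30 min before the CellTiter-Glo luminescence read. Triplicate samples; the experiment was representative of two.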

[3] = target: T1, N-formyl peptide receptor 3 (Homo sapiens, UniProt P25089); assay: Agonist activity at FPR3 (unknown origin) transfected in human HL60 cells assessed as induction of Ca2+ mobilization; format: cell-based, HL-60
T1 sequence (P25089 whole entry): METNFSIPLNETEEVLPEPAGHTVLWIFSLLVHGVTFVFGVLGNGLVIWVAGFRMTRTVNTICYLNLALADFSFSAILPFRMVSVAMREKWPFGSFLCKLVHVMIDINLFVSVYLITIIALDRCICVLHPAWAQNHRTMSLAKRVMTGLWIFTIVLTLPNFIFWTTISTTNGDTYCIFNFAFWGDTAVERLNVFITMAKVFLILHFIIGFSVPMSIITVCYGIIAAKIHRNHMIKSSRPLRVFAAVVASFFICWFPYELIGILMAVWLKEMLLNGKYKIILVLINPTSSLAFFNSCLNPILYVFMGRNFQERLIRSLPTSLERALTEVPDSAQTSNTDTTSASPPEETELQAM

[4] = target: T2, fMet-Leu-Phe receptor (Homo sapiens, UniProt P21462); assay: Agonist activity at FPR1 (unknown origin) transfected in human HL60 cells assessed as induction of Ca2+ mobilization; format: functional, cell-based, HL-60
T2 sequence (P21462 whole entry): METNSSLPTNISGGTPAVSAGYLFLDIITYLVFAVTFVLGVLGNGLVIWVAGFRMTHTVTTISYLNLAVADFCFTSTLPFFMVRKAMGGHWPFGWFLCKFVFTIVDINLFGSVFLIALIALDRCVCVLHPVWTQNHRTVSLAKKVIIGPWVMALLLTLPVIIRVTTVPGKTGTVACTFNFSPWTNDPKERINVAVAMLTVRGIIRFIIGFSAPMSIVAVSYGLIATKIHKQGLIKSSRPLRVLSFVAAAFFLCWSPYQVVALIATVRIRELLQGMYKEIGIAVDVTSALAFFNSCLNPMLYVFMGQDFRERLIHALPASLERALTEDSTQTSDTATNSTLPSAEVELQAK

[5] = target: T3, N-formyl peptide receptor 2 (Homo sapiens, UniProt P25090); assay: Agonist activity at FPR2 (unknown origin) transfected in human HL60 cells assessed as induction of Ca2+ mobilization; format: functional, cell-based, HL-60
T3 sequence (P25090 whole entry): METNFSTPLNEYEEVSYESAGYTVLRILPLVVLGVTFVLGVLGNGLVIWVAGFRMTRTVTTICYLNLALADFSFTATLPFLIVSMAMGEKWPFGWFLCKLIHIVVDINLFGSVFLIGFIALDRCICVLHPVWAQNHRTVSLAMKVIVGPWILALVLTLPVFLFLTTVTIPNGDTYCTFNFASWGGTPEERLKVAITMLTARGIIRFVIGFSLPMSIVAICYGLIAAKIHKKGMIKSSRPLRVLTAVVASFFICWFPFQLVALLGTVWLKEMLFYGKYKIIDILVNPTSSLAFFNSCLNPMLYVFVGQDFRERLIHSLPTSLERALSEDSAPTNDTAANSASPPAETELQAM

[6] = target: T4, fMet-Leu-Phe receptor (Homo sapiens) (UniProt P21462); assay: Agonist activity at FPR1 (unknown origin) transfected in human HL60 cells assessed as induction of Ca2+ mobilization relative to fMLF; format: functional, cell-based; conditions: HL-60
T4 sequence (whole entry): T2 sequence (P21462 whole entry)
Method in brief: (§1)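 Same Fluo-4 Ca2+ flux in transfected HL-60 cells. The peak fluorescence change over baseline was normalized to 5 nM fMLF for FPR1 cells and to 5 nM WKYMVm for FPR2 and FPR3 cells, each taken as 100%. Efficacy was read from 5–6 point dose-response curves.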

[7] = target: fMet-Leu-Phe receptor 1/2 (Homo sapiens) (UniProt P21462+P25090); assay: Agonist activity at FPR1/FPR2 in human neutrophils assessed as induction of Ca2+ mobilization relative to fMLF; format: functional
Method in brief: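 Neutrophils from healthy donors were isolated by dextran sedimentation, Histopaque 1077 gradient and hypotonic red cell lysis. […] Peak response was normalized to 5 nM fMLF as 100%. EC50 comes from 5–6 point curves, mean of three experiments with different donors.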

[8] = target: T5, N-formyl peptide receptor 2 (Homo sapiens) (UniProt P25090); assay: Agonist activity at FPR2 (unknown origin) transfected in human HL60 cells assessed as induction of Ca2+ mobilization relative to WKYMVm; format: functional, cell-based; conditions: HL-60; method in brief: as §1
T5 sequence (whole entry): T3 sequence (P25090 whole entry)

Row | SMILES | EC50 [1] [µM] | EC50 [3] [µM] | EC50 [4] [µM] | EC50 [5] [µM] | Efficacy [6] [%] | Efficacy [7] [%] | Efficacy [8] [%] | Activity [2]
1 | CC1=NN(CC(=O)Nc2ccc(I)cc2)C(=O)CC1 | > 50 | > 50 | > 50 | > 50 |  |  |  | Non-toxic
2 | COc1cc(Cc2cc(C)nn(CC(=O)Nc3ccc(I)cc3)c2=O)cc(OC)c1 | > 50 | > 50 |  |  | 80 | 75 |  | Non-toxic
3 | COc1ccc(Cc2cc(Cc3ccccc3)nn(CC(=O)Nc3ccc(Br)cc3)c2=O)cc1 | > 50 | > 50 | > 50 | > 50 |  |  |  | Non-toxic
4 | COc1ccc(Cc2cc(-c3ccc(OC)cc3)nn(CC(=O)Nc3ccc(Br)cc3)c2=O)cc1 | > 50 | > 50 | > 50 | > 50 |  |  |  | Non-toxic
5 | COc1cccc(Cc2cc(-c3ccc(F)cc3)nn(CC(=O)Nc3ccc4c(c3)OCO4)c2=O)c1 | > 50 | > 50 | > 50 | > 50 |  |  |  | Non-toxic
6 | COc1ccc(-c2cc(Cc3cccc(OC)c3)c(=O)n(CC(=O)Nc3ccc4c(c3)OCO4)n2)cc1 | > 50 | > 50 | > 50 | > 50 |  |  |  | Non-toxic
7 | COc1ccc(-c2cc(Cc3cccc(OC)c3)c(=O)n(CC(=O)Nc3ccc(F)cc3)n2)cc1 | > 50 | > 50 | > 50 | > 50 |  |  |  | Non-toxic
8 | COc1cccc(Cc2cc(-c3ccc(Cl)cc3)nn(CC(=O)Nc3ccc(F)cc3)c2=O)c1 | > 50 | > 50 | > 50 | > 50 |  |  |  | Non-toxic
9 | COc1ccc(Cc2cc(-c3ccc(Cl)cc3)nn(CC(=O)Nc3ccc(Br)cc3)c2=O)cc1 | > 50 | > 50 | > 50 | > 50 |  |  |  | Non-toxic
10 | Cc1cc(NC(=O)c2ccc(Br)cc2)c(=O)n(CC(=O)Nc2ccc(Br)cc2)n1 | > 50 | > 50 | > 50 | > 50 |  |  |  | Non-toxic
11 | COc1ccc(Cc2cc(-c3ccc(C)cc3)nn(CC(=O)Nc3ccc(Br)cc3)c2=O)cc1 | > 50 | > 50 | > 50 | > 50 |  |  |  | Non-toxic
12 | COc1cccc(Cc2cc(-c3ccc(F)cc3)nn(CC(=O)Nc3ccc(F)cc3)c2=O)c1 | > 50 | > 50 | > 50 | > 50 |  |  |  | Non-toxic
13 | COc1cccc(Cc2cc(-c3ccc(Cl)cc3)nn(CC(=O)Nc3ccc4c(c3)OCO4)c2=O)c1 | > 50 | > 50 | > 50 | > 50 |  |  |  | Non-toxic
14 | COc1cccc(Cc2cc(-c3ccccc3)nn(CC(=O)Nc3ccc4c(c3)OCO4)c2=O)c1 | > 50 | > 50 | > 50 | > 50 |  |  |  | Non-toxic
15 | COc1cccc(Cc2cc(-c3ccc(C)cc3)nn(CC(=O)Nc3ccc4c(c3)OCO4)c2=O)c1 | > 50 | > 50 | > 50 | > 50 |  |  |  | Non-toxic
16 | COc1cccc(Cc2cc(-c3cccs3)nn(CC(=O)Nc3ccc4c(c3)OCO4)c2=O)c1 | > 50 | > 50 | > 50 | > 50 |  |  |  | Non-toxic
17 | COc1cccc(Cc2cc(-c3ccccc3)nn(CC(=O)Nc3ccc(F)cc3)c2=O)c1 | > 50 | > 50 | > 50 | > 50 |  |  |  | Non-toxic
18 | Cc1ccc(=O)n(CC(=O)Nc2ccc(I)cc2)n1 | > 50 | > 50 | > 50 | > 50 |  |  |  | Non-toxic

Now from value to compound, other results behind:

Row | EC50 [1] [µM] | EC50 [3] [µM] | EC50 [4] [µM] | EC50 [5] [µM] | Efficacy [6] [%] | Efficacy [7] [%] | Efficacy [8] [%] | SMILES | Activity [2]
19 | > 50 | > 50 | > 50 | > 50 |  |  |  | COc1cccc(Cc2cc(-c3cccs3)nn(CC(=O)Nc3ccc(F)cc3)c2=O)c1 | Non-toxic
20 | > 50 | > 50 | 13.8 | > 50 | 20 |  |  | Cc1cc(Cc2cccc3ccccc23)c(=O)n(CC(=O)Nc2ccc(Br)cc2)n1 | Non-toxic
21 | > 50 | > 50 | > 50 | > 50 |  |  |  | Cc1cc(Cc2cccc(Br)c2)c(=O)n(CC(=O)Nc2ccc(Br)cc2)n1 | Non-toxic
22 | > 50 | > 50 |  |  | 80 | 65 |  | COc1cccc(Cc2cc(C3CCCCC3)nn(CC(=O)Nc3ccc(Br)cc3)c2=O)c1 | Non-toxic
23 | > 50 | > 50 |  |  | 55 | 70 |  | COc1ccc(-c2cc(C)nn(CC(=O)Nc3ccc(Br)cc3)c2=O)cc1 | Non-toxic
24 | > 50 | > 50 | > 50 | > 50 |  |  |  | COc1cccc(Cc2cc(-c3ccc(C)cc3)nn(CC(=O)Nc3ccc(F)cc3)c2=O)c1 | Non-toxic
25 | > 50 | > 50 |  |  | 115 |  | 85 | Cc1cc(N)c(=O)n(CC(=O)Nc2ccc(Br)cc2)n1 | Non-toxic
26 | > 50 | > 50 |  |  | 100 | 90 |  | Cc1cc(Cc2cccc(Cl)c2)c(=O)n(CC(=O)Nc2ccc(Br)cc2)n1 | Non-toxic
27 | > 50 | > 50 | > 50 | > 50 |  |  |  | Cc1cc(Cc2ccc(C(F)(F)F)cc2)c(=O)n(CC(=O)Nc2ccc(Br)cc2)n1 | Non-toxic
28 | > 50 | > 50 | > 50 | > 50 |  |  |  | COc1cc(Cc2cc(C)nn(CC(=O)Nc3ccc(Br)cc3)c2=O)cc(OC)c1 | Non-toxic
29 | > 50 | > 50 |  |  | 110 | 130 |  | Cc1cc(Cc2cccc(F)c2)c(=O)n(CC(=O)Nc2ccc(Br)cc2)n1 | Non-toxic
30 | > 50 | > 50 | > 50 | > 50 |  |  |  | Cc1cc(Cc2ccccc2)c(=O)n(CC(=O)Nc2ccc(F)cc2)n1 | Non-toxic
31 | > 50 | > 50 | > 50 | > 50 |  |  |  | COc1ccc(Cc2cc(-c3cccs3)nn(CC(=O)Nc3ccc(Br)cc3)c2=O)cc1 | Non-toxic
32 | > 50 | > 50 | > 50 | > 50 |  |  |  | Cc1cc(Cc2ccc(C#N)cc2)c(=O)n(CC(=O)Nc2ccc(Br)cc2)n1 | Non-toxic
33 | > 50 | > 50 | > 50 | > 50 |  |  |  | COc1ccc(Cc2cc(-c3ccc(F)cc3)nn(CC(=O)Nc3ccc(Br)cc3)c2=O)cc1 | Non-toxic
